Measured values collected from several papers.
Converted amounts (≈) assume the structure as drawn.
CYP3A7: Cytochrome P450 3A7 (CYP3A7, Homo sapiens, UniProt P24462)

O=[N+]([O-])c1cccc(/C=N/c2c(-c3ccccc3)nc3ccc(Cl)cn23)c1  CC50 (MT4; cell growth or viability, MTT; 5 days): 82.1 µg/mL (≈ 218 µM)
C[C@@H](N)CN(C)c1ccc(Nc2cc(NC3CC3)n3ncc(C#N)c3n2)cc1-n1cnnc1  compound remaining (metabolic stability; male CD-1 mouse, liver microsomes; 5 µM, 30 min, pH 7.4): 84%
COc1c(-c2ccc3cc(NS(C)(=O)=O)ccc3c2)cc(-n2ccc(=O)[nH]c2=O)cc1C(C)(C)C  inhibition (CYP3A7; enzyme activity, inhibitor, fluorescence; 20 µM, 10 min, pH 7.4): ≥ 50%
N#Cc1cnn2c(Nc3cn(CCN4CCCC4)cn3)cc(Nc3cccc(-n4cnnc4)c3)nc12  compound remaining (metabolic stability; male CD-1 mouse, liver microsomes; 5 µM, 30 min, pH 7.4): 67%
CC(C)(C)OC(=O)N[C@H]1CCCCC/C=C\[C@@H]2C[C@@]2(C(=O)NS(=O)(=O)C2CC2)NC(=O)[C@@H]2C[C@@H](OC(=O)N3Cc4cccc(F)c4C3)CN2C1=O  inhibition (CYP3A7; enzyme activity, inhibitor, fluorescence; 20 µM, 10 min, pH 7.4): ≥ 50%
N#C[C@@]12C[C@@H]1[C@@H](n1cnc3c(N[C@@H](C4CCC4)C4CC4)nc(I)nc31)[C@H](O)[C@@H]2O  compound remaining (metabolic stability; rat, liver microsomes; 1 h): 72.9%
Cc1ccc(Cn2cc(C(=O)NN)c(=O)c3cc(Oc4ccccc4)ccc32)cc1  compound remaining (metabolic stability; male rat, liver microsomes; 1 µM, 30 min): > 99%
COC[C@H]1C[C@@H](c2ncc(-c3ccc4c(c3)COc3cc5c(ccc6nc([C@@H]7CC[C@H](C)N7C(=O)[C@@H](NC(=O)OC)C(C)C)[nH]c65)cc3-4)[nH]2)N(C(=O)[C@H](NC(=O)OC)c2ccccc2)C1  inhibition (CYP3A7; enzyme activity, inhibitor, fluorescence; 20 µM, 10 min, pH 7.4): ≥ 50%
O=c1[nH]cnc2c1ncn2[C@H]1CC[C@@H](CO)O1  CC50 (MT4; cell growth or viability, MTT; 5 days): > 50 µg/mL
CCN(CCN)c1ccc(Nc2cc(NC3CC3)n3ncc(C#N)c3n2)cc1-n1cnnc1  compound remaining (metabolic stability; male CD-1 mouse, liver microsomes; 5 µM, 30 min, pH 7.4): 92%
C=C[C@@H]1C[C@]1(NC(=O)[C@@H]1C[C@@H](Oc2ncc(OC)c3ccc(Cl)cc23)CN1C(=O)[C@@H](NC(=O)OC(C)(C)C)C(C)(C)C)C(=O)NS(=O)(=O)C1CC1  inhibition (CYP3A7; enzyme activity, inhibitor, fluorescence; 20 µM, 10 min, pH 7.4): ≥ 50%
O=[N+]([O-])c1ccccc1/C=N/c1c(-c2ccccc2)nc2ccc(Cl)cn12  CC50 (MT4; cell growth or viability, MTT; 5 days): > 125 µg/mL
